According to ChEMBL document CHEMBL2163332 (J Med Chem, 2012):
Calls of active or inactive are those of the source. No cut-off for these calls is given here.

Tested on: not listed separately
Test: Selectivity ratio of Ki for Myc-tagged delta opioid receptor to Ki for FLAG-tagged mu opioid receptor
Compound `C=C(C(N)=O)[C@@H](NC(=O)[C@H](Cc1c[nH]c2ccccc12)NC(=O)[C@@H]1CCCN1C(=O)[C@@H](N)Cc1ccc(O)cc1)c1ccc(F)cc1` has a Ratio Ki of 1240. In the case of `C=C(C(N)=O)[C@@H](NC(=O)[C@H](Cc1c[nH]c2ccccc12)NC(=O)[C@@H]1CCCN1C(=O)[C@@H](N)Cc1ccc(O)cc1)c1ccc(Cl)cc1`, the Ratio Ki is reported as 1520.

Molecular target: T1, Mu-type opioid receptor (Homo sapiens, UniProt P35372)
T1 sequence (P35372 whole entry): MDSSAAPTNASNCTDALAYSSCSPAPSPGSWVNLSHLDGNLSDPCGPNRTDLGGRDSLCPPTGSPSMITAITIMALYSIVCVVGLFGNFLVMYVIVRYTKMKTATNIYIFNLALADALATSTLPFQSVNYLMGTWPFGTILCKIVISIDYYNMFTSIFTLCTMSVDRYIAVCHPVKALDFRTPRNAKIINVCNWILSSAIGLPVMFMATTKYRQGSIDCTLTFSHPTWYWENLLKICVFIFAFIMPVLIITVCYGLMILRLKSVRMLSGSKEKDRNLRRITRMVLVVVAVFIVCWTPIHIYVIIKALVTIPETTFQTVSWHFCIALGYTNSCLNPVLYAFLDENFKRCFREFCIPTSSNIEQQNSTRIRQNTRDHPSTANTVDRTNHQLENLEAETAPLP
Test: Displacement of [3H]DAMGO from FLAG-tagged mu opioid receptor expressed in HEK293 cells after 60 mins by liquid scintillation counter
Assay type: cell-based
For `C=C(C(N)=O)[C@@H](NC(=O)[C@H](Cc1c[nH]c2ccccc12)NC(=O)[C@@H]1CCCN1C(=O)[C@@H](N)Cc1ccc(O)cc1)c1ccc(F)cc1`, the Ki was 13.7 nM. Work on `C=C(C(N)=O)[C@@H](NC(=O)[C@H](Cc1c[nH]c2ccccc12)NC(=O)[C@@H]1CCCN1C(=O)[C@@H](N)Cc1ccc(O)cc1)c1ccc(Cl)cc1` yielded a Ki of 7.12 nM.

Molecular target: Delta-type opioid receptor (Homo sapiens, UniProt P41143)
Sequence (P41143 whole entry): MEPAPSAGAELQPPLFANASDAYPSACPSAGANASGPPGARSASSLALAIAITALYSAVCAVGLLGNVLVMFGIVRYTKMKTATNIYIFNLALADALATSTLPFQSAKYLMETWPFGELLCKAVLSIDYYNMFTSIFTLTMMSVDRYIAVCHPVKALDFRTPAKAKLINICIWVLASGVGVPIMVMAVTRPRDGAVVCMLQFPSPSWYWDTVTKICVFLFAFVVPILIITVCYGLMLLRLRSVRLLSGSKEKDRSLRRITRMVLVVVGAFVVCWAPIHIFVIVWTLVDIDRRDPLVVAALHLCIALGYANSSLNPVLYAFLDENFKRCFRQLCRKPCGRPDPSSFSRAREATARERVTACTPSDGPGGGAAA
Test: Displacement of [3H]DPDPE from Myc-tagged delta opioid receptor expressed in HEK293 cells after 60 mins by liquid scintillation counter
Assay type: cell-based
Work on `C=C(C(N)=O)[C@@H](NC(=O)[C@H](Cc1c[nH]c2ccccc12)NC(=O)[C@@H]1CCCN1C(=O)[C@@H](N)Cc1ccc(O)cc1)c1ccc(F)cc1` yielded a Ki of 17000 nM. `C=C(C(N)=O)[C@@H](NC(=O)[C@H](Cc1c[nH]c2ccccc12)NC(=O)[C@@H]1CCCN1C(=O)[C@@H](N)Cc1ccc(O)cc1)c1ccc(Cl)cc1` showed a Ki of 10800 nM.

Molecular target: Delta-type opioid receptor (Mus musculus, UniProt P32300)
Sequence (P32300 whole entry): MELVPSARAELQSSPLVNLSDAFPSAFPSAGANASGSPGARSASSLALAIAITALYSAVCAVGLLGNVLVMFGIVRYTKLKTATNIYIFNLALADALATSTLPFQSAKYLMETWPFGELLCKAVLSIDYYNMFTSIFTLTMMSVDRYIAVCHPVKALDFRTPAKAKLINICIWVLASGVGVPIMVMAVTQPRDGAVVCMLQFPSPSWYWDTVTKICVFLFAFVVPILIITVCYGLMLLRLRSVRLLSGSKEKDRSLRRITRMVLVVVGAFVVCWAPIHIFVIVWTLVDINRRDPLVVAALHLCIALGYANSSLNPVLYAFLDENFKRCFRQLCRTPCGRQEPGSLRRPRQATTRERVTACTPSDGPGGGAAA
Test: Agonist activity at delta opioid receptor in Kunming mouse vas deferens assessed as inhibition of electrically-stimulated muscle contraction
Assay type: functional, tissue-based
With `C=C(C(N)=O)[C@@H](NC(=O)[C@H](Cc1c[nH]c2ccccc12)NC(=O)[C@@H]1CCCN1C(=O)[C@@H](N)Cc1ccc(O)cc1)c1ccc(F)cc1` the IC50 was 130 nM. In the case of `C=C(C(N)=O)[C@@H](NC(=O)[C@H](Cc1c[nH]c2ccccc12)NC(=O)[C@@H]1CCCN1C(=O)[C@@H](N)Cc1ccc(O)cc1)c1ccc(Cl)cc1`, the IC50 is reported as 36.7 nM.

Molecular target: T1, Mu-type opioid receptor
Test: Agonist activity at mu opioid receptor expressed in HEK293 cells assessed as inhibition of forskolin-induced cAMP accumulation after 30 mins by liquid scintillation counter relative to control
Assay type: functional, cell-based
In short: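 MOR-expressing HEK293 cells seeded at 80% confluence the day before, washed with serum-free medium, preincubated 10 min at 37 °C with 1 mM IBMX, then peptide (5 × 10−11 to 5 × 10−5 M) with 50 μM forskolin added for 30 min at 37 °C. Lysis in 0.2 N HCl, neutralisation, cAMP measured by competition with [3H]cAMP for PKA (≥2 h, 4 °C) and charcoal separation; scintillation counting.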
With `NC(=O)[C@H](Cc1ccccc1)NC(=O)[C@H](Cc1ccccc1)NC(=O)[C@@H]1CCCN1C(=O)[C@@H](N)Cc1ccc(O)cc1` the Emax was 82.8%. In the case of `C=C(C(N)=O)[C@@H](NC(=O)[C@H](Cc1c[nH]c2ccccc12)NC(=O)[C@@H]1CCCN1C(=O)[C@@H](N)Cc1ccc(O)cc1)c1ccc(F)cc1`, the Emax is reported as 81.5%. `C=C(C(N)=O)[C@@H](NC(=O)[C@H](Cc1c[nH]c2ccccc12)NC(=O)[C@@H]1CCCN1C(=O)[C@@H](N)Cc1ccc(O)cc1)c1ccc(Cl)cc1` gave an Emax of 85.6%.

Tested on: Mus musculus
Test: Antinociceptive activity in icv dosed Kunming mouse assessed as inhibition of heat-induced tail flick after 5 to 60 mins
Assay type: functional
In short: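 Male Kunming mice (18−22 g), peptide or saline given icv; tail immersed in 50 ± 0.2 °C water and withdrawal latency recorded; only mice with baseline latency about 3−5 s used. Readings at 5, 10, 15, 20, 30, 40, 50 and 60 min post-injection; 10−15 mice per group. Naloxone 2 mg/kg ip 10 min before icv dosing for antagonism. ED50 with 95% confidence limits by graded dose−response.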
For `C=C(C(N)=O)[C@@H](NC(=O)[C@H](Cc1c[nH]c2ccccc12)NC(=O)[C@@H]1CCCN1C(=O)[C@@H](N)Cc1ccc(O)cc1)c1ccc(F)cc1`, the inhibition was “Dose-dependent effect”. With `C=C(C(N)=O)[C@@H](NC(=O)[C@H](Cc1c[nH]c2ccccc12)NC(=O)[C@@H]1CCCN1C(=O)[C@@H](N)Cc1ccc(O)cc1)c1ccc(Cl)cc1` the inhibition was “Dose-dependent effect”.

Molecular target: Delta-type opioid receptor (Mus musculus) (UniProt P32300)
Sequence (P32300 whole entry): as above
Test: Agonist activity at delta opioid receptor in Kunming mouse vas deferens assessed as inhibition of electrically-stimulated muscle contraction in presence of delta opioid receptor antagonist naltrindole
Assay type: functional, tissue-based
For `NC(=O)[C@H](Cc1ccccc1)NC(=O)[C@H](Cc1c[nH]c2ccccc12)NC(=O)[C@@H]1CCCN1C(=O)[C@@H](N)Cc1ccc(O)cc1`, the inhibition was “inactive”. In the case of `NC(=O)[C@H](Cc1ccccc1)NC(=O)[C@H](Cc1ccccc1)NC(=O)[C@@H]1CCCN1C(=O)[C@@H](N)Cc1ccc(O)cc1`, the inhibition is reported as “inactive”. With `C=C(C(N)=O)[C@@H](NC(=O)[C@H](Cc1c[nH]c2ccccc12)NC(=O)[C@@H]1CCCN1C(=O)[C@@H](N)Cc1ccc(O)cc1)c1ccc(F)cc1` the inhibition was “inactive”. For `C=C(C(N)=O)[C@@H](NC(=O)[C@H](Cc1c[nH]c2ccccc12)NC(=O)[C@@H]1CCCN1C(=O)[C@@H](N)Cc1ccc(O)cc1)c1ccc(Cl)cc1`, the inhibition was “inactive”.

Molecular target: Mu-type opioid receptor (Cavia porcellus, UniProt P97266)
Sequence (P97266 whole entry): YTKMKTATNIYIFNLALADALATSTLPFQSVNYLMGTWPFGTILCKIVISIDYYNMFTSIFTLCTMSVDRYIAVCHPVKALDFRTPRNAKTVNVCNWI
Test: Agonist activity at mu opioid receptor in guinea pig ileum assessed as inhibition of electrically-stimulated muscle contraction
Assay type: functional, tissue-based
In the case of `C=C(C(N)=O)[C@@H](NC(=O)[C@H](Cc1c[nH]c2ccccc12)NC(=O)[C@@H]1CCCN1C(=O)[C@@H](N)Cc1ccc(O)cc1)c1ccc(F)cc1`, the IC50 is reported as 31.5 nM. Work on `C=C(C(N)=O)[C@@H](NC(=O)[C@H](Cc1c[nH]c2ccccc12)NC(=O)[C@@H]1CCCN1C(=O)[C@@H](N)Cc1ccc(O)cc1)c1ccc(Cl)cc1` yielded an IC50 of 15.3 nM.

Molecular target: T1, Mu-type opioid receptor
Test: Agonist activity at mu opioid receptor expressed in HEK293 cells assessed as inhibition of forskolin-induced cAMP accumulation after 30 mins by liquid scintillation counter
Assay type: functional, cell-based
With `C=C(C(N)=O)[C@@H](NC(=O)[C@H](Cc1c[nH]c2ccccc12)NC(=O)[C@@H]1CCCN1C(=O)[C@@H](N)Cc1ccc(O)cc1)c1ccc(F)cc1` the EC50 was 7.35 nM and the inhibition was “Dose-dependent effect”. In the case of `C=C(C(N)=O)[C@@H](NC(=O)[C@H](Cc1c[nH]c2ccccc12)NC(=O)[C@@H]1CCCN1C(=O)[C@@H](N)Cc1ccc(O)cc1)c1ccc(Cl)cc1`, the EC50 is reported as 12 nM and the inhibition is reported as “Dose-dependent effect”.
